Data taken from paper PMC3055939 (Chemical biology & drug design, 2011).

What was measured:
[1] = biological target: purified PSMA (GCP2) (Homo sapiens, UniProt Q04609); experiment: IC50 determinations for PSMA inhibition; type: biochemical
How it was run: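 Purified PSMA (working stock 50 μg/mL) was diluted in 50 mM Tris, pH 7.4, 1% Triton X-100 to give 15–20% substrate conversion without inhibitor. […] Reactions were quenched with 2% TFA in methanol, buffered with K2HPO4, and centrifuged. Product was quantified by HPLC, and IC50 was calculated.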

[2] = cited from earlier work

Chain of purified PSMA (GCP2) (Q04609 whole entry): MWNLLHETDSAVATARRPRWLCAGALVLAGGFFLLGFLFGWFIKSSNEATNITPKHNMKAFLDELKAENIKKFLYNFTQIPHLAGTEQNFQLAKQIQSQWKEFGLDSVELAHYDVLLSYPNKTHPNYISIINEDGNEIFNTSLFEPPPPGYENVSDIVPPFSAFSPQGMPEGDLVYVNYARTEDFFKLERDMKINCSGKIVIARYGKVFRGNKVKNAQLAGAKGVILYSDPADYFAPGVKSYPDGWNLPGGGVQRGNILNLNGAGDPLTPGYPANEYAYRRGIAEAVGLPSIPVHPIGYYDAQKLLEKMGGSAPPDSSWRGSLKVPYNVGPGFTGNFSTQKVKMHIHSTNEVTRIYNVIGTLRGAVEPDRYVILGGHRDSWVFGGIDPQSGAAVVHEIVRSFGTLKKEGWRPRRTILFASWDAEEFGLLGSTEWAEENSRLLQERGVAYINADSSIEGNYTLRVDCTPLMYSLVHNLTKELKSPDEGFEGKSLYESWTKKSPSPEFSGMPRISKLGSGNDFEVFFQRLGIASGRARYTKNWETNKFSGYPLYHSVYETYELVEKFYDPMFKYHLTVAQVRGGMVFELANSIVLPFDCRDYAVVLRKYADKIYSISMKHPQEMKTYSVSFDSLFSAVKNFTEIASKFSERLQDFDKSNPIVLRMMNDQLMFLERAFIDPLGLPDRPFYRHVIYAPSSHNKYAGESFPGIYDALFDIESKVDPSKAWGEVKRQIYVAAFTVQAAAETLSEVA

Structure (SMILES) | IC50 [1] [µM] | oral bioavailability [2]
C=CS(=O)(=O)NC(CCC(=O)O)C(=O)O (centres unmarked) [2e, 2-Ethenesulfonylamino-pentanedioic acid] | > 100 | –
O=C(O)CCC(CP(=O)(O)O)C(=O)O (centres unmarked) [2-PMPA] | – | poor oral bioavailability
